AHR activator: AHR activators, primary screen, cell-based, luminescence, luciferase reporter, human; Aryl hydrocarbon receptor (Homo sapiens), P35869; AHR-responsive luciferase reporter cells; activation, % at 5 µM; 320,000 tested, 2.5% active; AID 2796, 2010; in the data active = activation above about 47%;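 note: 0% = vehicle wells and 100% = reference agonist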
UCH37 inh: inhibitors of human UCH37 deubiquitinase, primary screen, biochemical, Ub-AMC cleavage, fluorescence; Ubiquitin carboxyl-terminal hydrolase isozyme L5 (Homo sapiens), Q9Y5K5; purified proteasome/UCH37; inhibition, % (no concentration beside the values); 330,000 tested, 0.33% active; AID 588478, 2011;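 active = mean inhibition over replicate wells above about 20%, limit read from the data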;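 note: 0% = compound-free wells with enzyme and 100% = wells lacking proteasome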
Target sequence (Q9Y5K5 whole entry, looked up): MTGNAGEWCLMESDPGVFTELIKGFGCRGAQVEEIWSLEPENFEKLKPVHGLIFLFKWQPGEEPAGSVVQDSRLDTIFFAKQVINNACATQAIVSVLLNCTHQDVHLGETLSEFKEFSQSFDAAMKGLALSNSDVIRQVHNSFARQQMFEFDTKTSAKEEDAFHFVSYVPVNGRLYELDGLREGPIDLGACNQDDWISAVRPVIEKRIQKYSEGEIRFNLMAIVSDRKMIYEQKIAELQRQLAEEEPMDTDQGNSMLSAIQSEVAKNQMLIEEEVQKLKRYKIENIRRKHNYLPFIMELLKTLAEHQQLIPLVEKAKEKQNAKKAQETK
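system = Proteasome-associated human UCH37 deubiquitinase | amount = 0.15 nM proteasome as dispensed | medium = pH 7.4 Tris-HCl (50 mM) with ovalbumin, ATP-MgCl2, DTT | incubation = 30 min preincubation with enzyme, 25 min cleavage at room temperature | detection = AMC fluorescence 355/460 nm | read-out basis = percent inhibition | controls = no-proteasome and no-compound wells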
A3G deaminase: APOBEC3G DNA deaminase inhibitors, primary screen, biochemical, fluorescence, single-stranded DNA substrate, uHTS. inhibition, % at 20 µM. 330,000 tested, 0.28% active. DNA dC->dU-editing enzyme APOBEC-3G (Homo sapiens), Q9HC16. recombinant A3G, ssDNA deamination FAM/TAMRA fluorescence;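 active = inhibition of at least 40% at 20 µM, with no more than 30% in the related APOBEC3A deaminase screen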;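 note: plate controls were DMSO wells with A3G for no effect and wells lacking A3G enzyme for full effect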
APOBEC3A inh: APOBEC3A ssDNA deaminase inhibitors, primary screen, selectivity assay for APOBEC3G inhibitor project, biochemical, FAM/TAMRA oligo cleavage fluorescence; DNA dC->dU-editing enzyme APOBEC-3A (Homo sapiens), P31941; recombinant A3A, FAM/TAMRA ssDNA deamination fluorescence; inhibition, % at 20 µM; 330,000 tested, 0.41% active; AID 493011, 2011;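 active = at least 40% inhibition at 20 µM here, with at most 30% in a related deaminase screen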;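 note: plate controls were A3A with DMSO for no effect and wells lacking A3A enzyme for full effect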
Target sequence (P31941 whole entry, looked up): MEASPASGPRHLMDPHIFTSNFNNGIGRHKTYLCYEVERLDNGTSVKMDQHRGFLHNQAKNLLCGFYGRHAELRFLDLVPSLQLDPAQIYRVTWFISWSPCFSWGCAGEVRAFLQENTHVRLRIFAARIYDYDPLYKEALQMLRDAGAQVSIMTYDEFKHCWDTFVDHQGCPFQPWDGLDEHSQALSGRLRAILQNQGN
Arrestin-AP2 inh: inhibitors of beta-arrestin/AP2 binding, primary screen, biochemical, GPCR trafficking, flow cytometry; inhibition, % at 10 µM; FITC-arrestin peptide / GST-AP2 beads; AP2 beta2 appendage carries R879A mutation; beta-arrestin 1 C-terminal peptide binding to AP2 beta2-adaptin appendage (human); 340,000 tested, 0.31% active; AID 504490, 2011;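 active = inhibition above a set limit, near 3 SD of compounds lacking own fluorescence, cut at about 54% in these data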;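 note: plate controls were DMSO wells for no effect and 5 µM unlabelled arrestin peptide for full effect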
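System: GST-AP2 R879A glutathione beads | Also added: FITC-arrestin peptide, 50 nM | Times: 12 min plus 1 h, RT | Signal: Bead flow cytometry, FITC channel | Buffer or medium: PBS with 0.05% Tween 20 and 0.1% BSA | Read-out basis: Percent drop in bead-associated FITC signal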
PolyA inhibitor: polyadenylation inhibitors in yeast reporter cells, primary screen, luminescence, S. cerevisiae; S. cerevisiae SKY197-pL101 polyadenylation reporter, beta-gal luminescence; efflux-impaired pdr1/pdr3 knockout yeast; score 100 = 6 SD above DMSO; activity score, % at 12 µM; 300,000 tested, 0.02% active;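 active = lowest replicate activity score at least 50, where 100 means six control SD above control mean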;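 note: yeast exposed to compound for 9 h at 30 °C; higher score means more reporter readthrough which indicates perturbed polyadenylation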
A3A conf: APOBEC3A deaminase inhibitors, retest, confirmation, selectivity assay for APOBEC3G inhibitor project, biochemical, single concentration, fluorescence readout | recombinant A3A, ssDNA deaminase UDG fluorescence assay | AID 493151, 2011 | shares compounds with APOBEC3A inh | 1,400 tested, 63% active | inhibition, % at 20 µM;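 active = inhibition reaching a set limit, 80% of the first screen's cutoff, at 20 µM in any replicate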;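 note: plate controls were DMSO wells with A3A for no effect and wells lacking A3A enzyme for full effect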
UDG A3A counter: E. coli UDG inhibitors, confirmation, counter-screen for APOBEC3A inhibitor project, biochemical, single concentration, fluorescence, FAM/TAMRA oligo; shares compounds with APOBEC3A inh; UDG counterscreen, FAM/TAMRA uracil oligo fluorescence; inhibition, % at 20 µM; 1,000 tested, under 10 active; call rule not given here
* = called active by the depositor. Shown are actives, neighbours in structure and some others; about 3.4% of the full set was active somewhere.

What do the screens show for `CCOc1ccc(-c2nc(CSCC(=O)NC3CC3)c(C)o2)cc1`?
AHR activator: -9.1; UCH37 inh: 1.6; A3G deaminase: -4.2; APOBEC3A inh: -4.6; Arrestin-AP2 inh: -2.5; PolyA inhibitor: 3.1

What do the screens show for `Cn1c(=Nc2ccc(N3CCOCC3)cc2)ccc2ccccc21`?
AHR activator: 4.0; UCH37 inh: 3.8; A3G deaminase: 20.3; APOBEC3A inh: 54.3*; Arrestin-AP2 inh: -6.4; PolyA inhibitor: -13.4; A3A conf: 20.9

Results for O=C(Cn1c2[n+](c3ccc(C(F)(F)F)cc31)CCCCC2)Nc1ccccc1 ?
AHR activator: 2.4; UCH37 inh: 7.4; A3G deaminase: 23.0; APOBEC3A inh: 59.7*; Arrestin-AP2 inh: -64.8; PolyA inhibitor: 12.9; A3A conf: 62.4*; UDG A3A counter: -1.8

How did NC(N)=NN=Cc1ccccc1OC(F)F do in these assays?
UCH37 inh: 7.7

Results for O=C(Nc1ccc(F)cc1F)c1noc2c1CCC2 ?
AHR activator: 1.2; UCH37 inh: 5.9; A3G deaminase: 14.7; APOBEC3A inh: 49.8*; Arrestin-AP2 inh: -2.2; PolyA inhibitor: 15.0; A3A conf: 32.9*

What do the screens show for `O=C(NN=Cc1ccccc1OCc1ccccc1)c1cccnc1`?
UCH37 inh: 0.7

How did COC(=O)C1=C(C)N(Cc2ccccc2)C(=NCc2cc(OC)c(OC)c(OC)c2)N[C@H]1c1ccccc1 do in these assays?
AHR activator: 1.4; UCH37 inh: 4.1; A3G deaminase: 24.7; APOBEC3A inh: 70.1*; Arrestin-AP2 inh: 5.6; PolyA inhibitor: 5.9; A3A conf: 46.6*

How did c1ccc2oc(CCc3nc4ccccc4o3)nc2c1 do in these assays?
AHR activator: -1.2; UCH37 inh: 0.9; A3G deaminase: 0.2; APOBEC3A inh: -1.7; Arrestin-AP2 inh: -14.0; PolyA inhibitor: -2.3

What do the screens show for `COc1ccc(NC(=O)c2ccccn2)cc1S(=O)(=O)N1CCOCC1`?
AHR activator: 1.5; UCH37 inh: 0.9; A3G deaminase: -5.9; APOBEC3A inh: 3.3; Arrestin-AP2 inh: 9.3; PolyA inhibitor: 0.4

Results for COc1ccc(NC(=O)CN2C(=O)S/C(=C/c3cccn3-c3ccc(C(=O)O)cc3)C2=O)cc1 ?
A3G deaminase: 24.9; APOBEC3A inh: 63.5*; Arrestin-AP2 inh: 10.6; A3A conf: 57.3*

Results for CN1CCN(c2ccc(S(=O)(=O)N3CCCCC3)cc2NC(=O)Cc2c(F)cccc2Cl)CC1 ?
AHR activator: -2.4; UCH37 inh: 0.5; A3G deaminase: -2.2; APOBEC3A inh: 45.7*; Arrestin-AP2 inh: -7.6; PolyA inhibitor: -6.5; A3A conf: 35.6*; UDG A3A counter: -0.3
